Compound activity from PubChem.
TRPC6 inhibitor = inhibitors of mouse TRPC6 channel; HEK293-TRPC6, membrane potential dye, ACh-evoked depolarization; stronger effect = lower value; B-score at 10 µM; 310,000 tested, 1.1% active; AID 2553;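 active = B-score under library mean minus 3 SD, initial fluorescence not abnormally high, positive integrated signal ratio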;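 note: B-score derived from integrated fluorescence ratio over the kinetic read; more negative B-score means stronger inhibition of depolarization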
TRPC4 inh = blocks the mouse TRPC4 cation channel; HEK293 TRPC4beta/mu-opioid, DAMGO-evoked Fluo4 calcium flux; stronger effect = lower value; B-score at 10 µM; 300,000 tested, 0.39% active; AID 2247;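 active = B-score over 3 SD under the library average, no early fluorescence shift, positive overall ratio signal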
Target sequence (Q9QUQ5 whole entry, looked up): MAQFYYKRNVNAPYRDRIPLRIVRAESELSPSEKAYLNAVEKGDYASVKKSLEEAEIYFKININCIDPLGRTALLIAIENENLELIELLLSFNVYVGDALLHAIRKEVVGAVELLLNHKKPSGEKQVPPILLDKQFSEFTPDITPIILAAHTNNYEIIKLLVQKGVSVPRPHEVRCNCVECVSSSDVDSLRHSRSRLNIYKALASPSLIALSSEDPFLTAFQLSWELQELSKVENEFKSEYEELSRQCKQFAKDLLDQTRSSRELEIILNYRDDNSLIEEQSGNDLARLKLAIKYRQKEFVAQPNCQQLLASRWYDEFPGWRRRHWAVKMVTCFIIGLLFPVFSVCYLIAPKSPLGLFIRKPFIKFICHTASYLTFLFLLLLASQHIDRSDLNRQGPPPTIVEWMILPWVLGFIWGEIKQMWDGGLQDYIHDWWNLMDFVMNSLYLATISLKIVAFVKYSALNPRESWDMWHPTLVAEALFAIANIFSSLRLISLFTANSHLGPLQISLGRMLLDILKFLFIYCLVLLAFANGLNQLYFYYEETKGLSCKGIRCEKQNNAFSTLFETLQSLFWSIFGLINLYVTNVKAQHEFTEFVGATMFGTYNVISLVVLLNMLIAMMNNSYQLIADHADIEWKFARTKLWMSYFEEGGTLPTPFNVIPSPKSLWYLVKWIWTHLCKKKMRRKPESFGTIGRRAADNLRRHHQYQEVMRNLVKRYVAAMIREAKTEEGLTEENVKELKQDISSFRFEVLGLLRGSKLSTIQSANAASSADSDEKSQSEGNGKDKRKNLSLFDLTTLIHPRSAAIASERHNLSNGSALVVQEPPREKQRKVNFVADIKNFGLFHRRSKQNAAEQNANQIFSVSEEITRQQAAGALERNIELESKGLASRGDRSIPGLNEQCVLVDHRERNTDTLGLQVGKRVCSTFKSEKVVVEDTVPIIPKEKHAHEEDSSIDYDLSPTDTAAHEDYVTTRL
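Signal: kinetic Fluo4 fluorescence imaging of calcium influx. Material: stable TRPC4beta/mu-opioid receptor HEK293 cells. Probe or stimulus: DAMGO in two steps, submaximal then maximal.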
TRPC4 potent = allosteric potentiators of mouse TRPC4 channel | B-score at 10 µM | AID 2227 | HEK293 TRPC4beta/mu-opioid, DAMGO EC20, Fluo-4 Ca2+ flux; stronger effect = higher value | 310,000 tested, 0.42% active | Q9QUQ5;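 active = B-score of calcium response area above 5 SD of library B-scores, with initial fluorescence ratio within 5 SD of library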;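 note: B-score of integrated fluorescence ratio over time as area under calcium response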
TRPC4 act = opens the mouse TRPC4 cation channel; AID 2237; B-score at 10 µM; HEK293 TRPC4beta/mu-opioid, Fluo4 calcium fluorescence; stronger effect = higher value; 310,000 tested, 0.49% active;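 active = B-score above 5 SD of library B-scores, and initial fluorescence ratio not above library mean plus 5 SD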;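 note: positive B-score marks a calcium rise read as TRPC4 activation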
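Test system: HEK293 cells stably co-expressing mouse TRPC4beta and mu-opioid receptor | Schedule: Fluo4 dye loading 45 min at room temperature, 110 s recording | Measured by: Kinetic Fluo4 calcium fluorescence, 5 s baseline at 1 Hz | Evaluation: B score of integrated ratio | Controls: Buffer (low) and maximal DAMGO (high)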
TRPC6 activator = activates the mouse TRPC6 cation channel | 310,000 tested, 0.13% active | B-score at 10 µM | HEK293-TRPC6 membrane potential dye fluorescence; stronger effect = higher value;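 active = B-score of the integrated fluorescence ratio above library mean plus 3 SD, and starting fluorescence ratio within library mean plus 5 SD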;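 note: higher score means more depolarization so channel activation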
Platelet DG rel = modulates dense granule release in human platelets; human platelet-rich plasma, SFLLRN dense granule ATP release, luminescence; inhibition, %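 (compounds screened at 7.5 µM in platelet-rich plasma)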; 300,000 tested, 0.22% active;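 active = mean replicate score, as percent of positive control, at or above 50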
The depositor's hits bear a star; i = inactive; / = no result given. This is a sample that favours compounds with a hit; in the whole collection about 2.5% have one here.

SMILES	TRPC6 inhibitor	TRPC4 inh	TRPC4 potent	TRPC4 act	TRPC6 activator	Platelet DG rel
NS(=O)(=O)Cc1noc2ccccc12	i	i	i	i	i	-3
CC(=O)[C@@H]1[C@@H]2C(=O)N(c3ccc(F)c(Cl)c3)C(=O)[C@@H]2C2c3ccccc3C=CN21 (some centres not stated)	i	-7*	i	i	i	-10
CCC1(C)NC(C(=O)O)Cc2c1[nH]c1ccccc21 (configuration not stated)	i	i	i	i	i	-5
COc1ccccc1CNCC(=O)Nc1ccc(C#N)cc1	i	i	i	i	i	2
CCc1nc2ccccc2n1Cc1ccccc1OC	i	-5*	i	i	i	-1
Cc1cccc2sc(N(CCN(C)C)C(=O)c3cc(Cl)sc3Cl)nc12	i	i	12*	i	i	-53
C[C@H](NC(=O)C1CCN(S(=O)(=O)c2ccccc2)CC1)C(=O)NCc1ccco1	i	i	i	i	i	4
Cc1ccccc1CN1C2=NCCN2c2ccccc21	i	i	i	i	i	9
CN(CCC1CCOCC1)C(=O)CC1C(=O)NCCN1Cc1ccccc1F (configuration not stated)	i	i	i	i	i	1
CCOC(=O)c1c(-c2ccc(C)cc2)csc1NC(=O)C1CC=CCC1C(=O)O (configuration not stated)	i	i	i	i	i	1
COc1cccc(C(=O)N(C)CC2CCN(CCc3cccc(C(F)(F)F)c3)CC2)c1	i	i	i	109*	i	-3
Cc1ccc(-c2csc3ncnc(NCCN4CCOCC4)c23)cc1	i	-6*	i	i	i	1
COc1cccc(C(CNC(=O)C(c2ccccc2)c2ccccc2)N(C)C)c1 (configuration not stated)	i	-6*	i	i	i	0
Cc1nc2sccn2c(=O)c1S(=O)(=O)NC(C)c1ccccc1 (configuration not stated)	i	i	i	i	i	63*
Cn1c(N2CCN(C(=O)Nc3ccc(C(F)(F)F)cc3)CC2)nc2ccccc21	i	i	i	94*	i	0
COCCNC(=O)/C(C#N)=C/c1cccc(/C=C(\C#N)C(=O)NCCOC)c1	i	i	i	i	i	-6
CCCC1NC(C(=O)O)Cc2c1[nH]c1ccccc21 (configuration not stated)	i	-6*	i	i	i	1
CN(C)C(CNC(=O)c1cccc(S(=O)(=O)N(C)C)c1)c1ccccc1 (configuration not stated)	i	i	i	109*	i	0
CCN(C(=O)c1cnc(NC(C)C)cc1C(F)(F)F)c1ccc(Cl)cc1Cl	i	-6*	i	i	i	-6
C=CCn1c(=N)c(C(=O)NCCCOC)cc2c(=O)n3ccccc3nc21	i	i	i	i	i	3
CC(C)(C)c1ccc(-c2nc3cc(N)ccc3o2)cc1	i	i	18*	i	i	10
Clc1ccc(/C=C/c2nc3ccccc3[nH]2)c(Cl)c1	i	i	i	i	i	60*
NC(=O)C1(N2CCCCC2)CCN(C(=O)Nc2ccccc2C(F)(F)F)CC1	i	i	i	i	i	53*
Nc1cc(N2CCCCC2)c([N+](=O)[O-])cc1Cl	i	-6*	i	i	i	10
Nc1ccc2nc(-c3ccccc3)sc2c1	i	i	i	i	i	64*
SMILES	TRPC6 inhibitor	TRPC4 inh	TRPC4 potent	TRPC4 act	TRPC6 activator	Platelet DG rel
COc1ccc(C(CNC(=O)/C=C/c2c(Cl)nc3ccccn23)N(C)C)cc1 (configuration not stated)	i	i	i	249*	i	3
CCn1c2ccc(F)cc2c2nnc(NN)nc21	i	i	18*	i	i	-1
O=C(Nc1ccccc1Oc1cccnc1)C1CCCN(Cc2cccc(Cl)c2)C1 (configuration not stated)	i	-6*	i	i	i	-6
Cc1cc(C(=O)CN2C(=O)NC(CC(C)C)C2=O)c(C)n1-c1ccccc1F (configuration not stated)	i	i	i	i	i	-2
Cc1ccc(S(=O)(=O)Cc2ccc(C(=O)N3CCN(c4cccc(C)c4C)CC3)o2)cc1	i	i	i	i	i	94*
Cc1ccc(CNC(=O)c2ccc(N3CCC4(CC3)CC(c3ccccc3)=NO4)c(NC(=O)c3c(Cl)cccc3Cl)c2)cc1	i	i	i	i	i	-1
O=C(CCc1ccccc1)NNC(=S)NC(=O)c1ccccc1	i	i	i	150*	i	6
COc1ccccc1N1CCN(C(=O)NCc2cccc(C(F)(F)F)c2)CC1	i	i	i	i	i	4
COc1ccc(S(=O)(=O)Cc2ccc(C(=O)N3CCN(c4cccc(C)c4C)CC3)o2)cc1	i	i	i	i	i	2
COc1ccc(OC)c(/C=N/NC(=O)CSc2cc(C)nc3c(OC)cccc23)c1	i	i	i	i	i	4
COCCNc1oc(/C=C/c2ccccc2)nc1C#N	i	i	i	i	i	0
COc1ccc(CN2CCC(n3nccc3NC(=O)CCc3ccccc3)CC2)c(C)c1C	i	i	i	82*	i	-4
CCOC(=O)C1=C(COC(=O)c2cc(Br)c(Br)s2)NC(=O)NC1C (configuration not stated)	i	i	i	i	i	5
O=C(C1CCC(=O)N(C2CC2)C1)N1CCC(Oc2ccccc2F)CC1 (configuration not stated)	i	i	i	i	i	8
CC(Nc1nc(N2CCCCC2)nc2ccccc12)c1ccccc1 (configuration not stated)	i	i	i	i	i	0
CCOC(=O)c1cc(C#N)c(Oc2ccc(F)cc2)nc1-c1ccccc1	i	-5*	i	i	i	-11
O=C(NC(=S)NNC(=O)[C@H]1C[C@@H]1c1ccccc1)c1cccc(F)c1	i	i	i	211*	i	12
CCCN(CCC)CCCNC(=S)Nc1ccc2nc(N3CCN(C)CC3)cc(C)c2c1	i	i	13*	i	i	-4
CCOc1ccc(N=C(/C(C(=O)C(=O)N2CCOCC2)=C(/O)c2ccccc2)c2ccccc2)cc1	i	i	i	i	i	-4
CCOC(=O)C1CCCN(CCC(C)c2ccccc2)C1 (configuration not stated)	i	i	i	i	i	-3
O=c1c2c3c(sc2nc(NCCO)n1-c1ccccc1)CCCC3	i	i	i	i	i	-1
Cc1cccnc1NC(=O)c1ccc(COc2ccccc2)o1	i	i	i	i	i	-7
CCOC(=O)C1CCN(C(=O)CCc2nnc3ccc(NCc4ccco4)nn23)CC1	i	i	i	i	i	70*
COc1cc2ccccc2nn1	i	i	i	i	i	-16
CCSc1nc(-c2ccccc2)c(C#N)c(=O)[nH]1	i	i	i	i	i	7
